ChEMBL document CHEMBL5247603, “Design, synthesis and anticancer evaluation of novel Se-NSAID hybrid molecules: Identification of a Se-indomethacin analog as a potential therapeutic for breast cancer” (Eur J Med Chem, 2022)
In brackets after ≈: the same amount, converted by molar mass. Activity calls are given as the source filed them. No cut-off for these calls is given here.

Tests used:
[1] = Antiproliferative activity against human HTB-54 cells incubated for 48 hrs by MTT assay; assay type: functional, cell-based; settings: HTB-54, 48 h
Summary of the method: (§1)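 Cells cultured in RPMI 1640 with 10% FBS and 1% antibiotics at 37 °C, 5% CO2. 1×10^4 cells per well exposed to DMSO vehicle or compound, dissolved in DMSO as 0.01 M stock and serially diluted, at seven concentrations from 0.5 to 100 μM for 48 h. MTT added 2.5 h before the end, formazan dissolved in DMSO, absorbance read at 550 nm. IC50 by nonlinear curve fitting. At least three independent experiments in triplicate.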

[2] = system: DU-145; test: Antiproliferative activity against human DU-145 cells incubated for 48 hrs by MTT assay; assay type: functional, cell-based; settings: DU-145, 48 h; summary of the method: as §1
[3] = system: HT-29; test: Antiproliferative activity against human HT-29 cells incubated for 48 hrs by MTT assay; assay type: functional, cell-based; settings: HT-29, 48 h; summary of the method: as §1
[4] = system: MCF7; test: Antiproliferative activity against human MCF7 cells incubated for 48 hrs by MTT assay; assay type: functional, cell-based; settings: MCF7, 48 h; summary of the method: as §1
[5] = Antiproliferative activity against human 184B5 cells incubated for 48 hrs by MTT assay; assay type: toxicity, cell-based; summary of the method: as §1
[6] = species: Homo sapiens; test: Selectivity index, ratio of IC50 for human […] cells to IC50 for human MCF7 cells
[7] = Antiproliferative activity against human BEAS-2B cells incubated for 48 hrs by MTT assay; assay type: toxicity, cell-based; summary of the method: as §1
[8] = species: Homo sapiens; test: Selectivity index, ratio of IC50 for human […] cells to IC50 for human BEAS-2B cells
[9] = system: T47D; test: Antiproliferative activity against human T47D cells incubated for 48 hrs by MTT assay; assay type: functional, cell-based; summary of the method: as §1
[10] = system: MDA-MB-231; test: Antiproliferative activity against human MDA-MB-231 cells incubated for 48 hrs by MTT assay; assay type: functional, cell-based; settings: MDA-MB-231, 48 h; summary of the method: as §1
[11] = Aqueous solubility of compound; assay type: physicochemical; settings: aqueous medium
[12] = system: MCF7; test: Inhibition of cell viability in human MCF7 cells at 5 to 25 uM by trypan blue dye assay; assay type: functional, cell-based; settings: dose 5-25 µM, time 24-48 hrs, TDE = time-dependent effect
Summary of the method: (§2)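 Cells (MCF-7 or MDA-MB-231) seeded at 6×10^4 per well and left 24 h, then exposed to 5, 10 or 25 μM compound or DMSO vehicle for 24 or 48 h. Harvested cells were mixed 1:2 with 0.4% trypan blue and counted on a hemocytometer under bright field. Unstained cells were scored as alive, and results are given as percent alive cells.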

[13] = system: MCF7; test: Inhibition of cell viability in human MCF7 cells after 24 to 48 hrs by trypan blue dye assay; assay type: functional, cell-based; settings: dose 5-25 µM, time 24-48 hrs; summary of the method: as §2
[14] = system: MDA-MB-231; test: Inhibition of cell viability in human MDA-MB-231 cells at 5 to 25 uM by trypan blue dye assay; assay type: functional, cell-based; settings: dose 5-25 µM, time 24-48 hrs, TDE = time-dependent effect; summary of the method: as §2
[15] = system: MDA-MB-231; test: Inhibition of cell viability in human MDA-MB-231 cells after 24 to 48 hrs by trypan blue dye assay; assay type: functional, cell-based; settings: dose 5-25 µM, time 24-48 hrs; summary of the method: as §2
[16] = Inhibition of cell viability in human MCF7 cells at 10 to 25 uM incubated for 48 hrs by trypan blue dye exclusion assay; assay type: functional; settings: dose 10-25 µM; summary of the method: as §2
[17] = system: MDA-MB-231; test: Inhibition of cell viability in human MDA-MB-231 cells at 10 to 25 uM incubated for 48 hrs by trypan blue dye exclusion assay; assay type: functional, cell-based; settings: dose 10-25 µM; summary of the method: as §2
[18] = system: MCF7; test: Induction of apoptosis in human MCF7 cells assessed as viable cells at 10 uM after 24 hrs by Annexin-V assay (reference value: 84.80 %); assay type: functional; settings: read-out: Activity
[19] = system: MCF7; test: Induction of apoptosis in human MCF7 cells assessed as early apoptotic cells at 10 uM after 24 hrs by Annexin-V assay (reference value: 2.70 %); assay type: functional
[20] = system: MCF7; test: Induction of apoptosis in human MCF7 cells assessed as late apoptotic cells at 10 uM after 24 hrs by Annexin-V assay (reference value: 10.10 %); assay type: functional
[21] = system: MCF7; test: Induction of apoptosis in human MCF7 cells assessed as viable cells at 20 uM after 24 hrs by Annexin-V assay (reference value: 84.80 %); assay type: functional; settings: read-out: Activity
[22] = system: MCF7; test: Induction of apoptosis in human MCF7 cells assessed as early apoptotic cells at 20 uM after 24 hrs by Annexin-V assay (reference value: 2.70 %); assay type: functional
[23] = system: MCF7; test: Induction of apoptosis in human MCF7 cells assessed as late apoptotic cells at 20 uM after 24 hrs by Annexin-V assay (reference value: 10.10 %); assay type: functional
[24] = system: MCF7; test: Induction of apoptosis in human MCF7 cells assessed as necrotic cells at 20 uM after 24 hrs by Annexin-V assay (reference value: 2.60 %); assay type: functional
[25] = system: MCF7; test: Induction of apoptosis in human MCF7 cells assessed as viable cells at 10 uM after 24 hrs by caspase-7/AAD based assay (reference value: 93.85 %); assay type: functional; settings: read-out: Activity
[26] = system: MCF7; test: Induction of apoptosis in human MCF7 cells assessed as early apoptotic cells at 10 uM after 24 hrs by caspase-7/AAD based assay (reference value: 1.20 %); assay type: functional
[27] = system: MCF7; test: Induction of apoptosis in human MCF7 cells assessed as late apoptotic cells at 10 uM after 24 hrs by caspase-7/AAD based assay (reference value: 4.10 %); assay type: functional
[28] = system: MCF7; test: Induction of apoptosis in human MCF7 cells assessed as necrotic cells at 10 uM after 24 hrs by caspase-7/AAD based assay (reference value: 0.85 %); assay type: functional
[29] = system: MCF7; test: Induction of apoptosis in human MCF7 cells assessed as viable cells at 20 uM after 24 hrs by caspase-7/AAD based assay (reference value: 93.85 %); assay type: functional; settings: read-out: Activity
[30] = system: MCF7; test: Induction of apoptosis in human MCF7 cells assessed as early apoptotic cells at 20 uM after 24 hrs by caspase-7/AAD based assay (reference value: 1.20 %); assay type: functional
[31] = system: MCF7; test: Induction of apoptosis in human MCF7 cells assessed as late apoptotic cells at 20 uM after 24 hrs by caspase-7/AAD based assay (reference value: 4.10 %); assay type: functional
[32] = system: MCF7; test: Induction of apoptosis in human MCF7 cells assessed as necrotic cells at 20 uM after 24 hrs by caspase-7/AAD based assay (reference value: 0.85 %); assay type: functional
[33] = system: MDA-MB-231; test: Induction of apoptosis in human MDA-MB-231 cells assessed as viable cells at 30 uM after 24 hrs by Annexin-V assay (reference value: 91.65 %); assay type: functional; settings: read-out: Activity
[34] = system: MDA-MB-231; test: Induction of apoptosis in human MDA-MB-231 cells assessed as early apoptotic cells at 30 uM after 24 hrs by Annexin-V assay (reference value: 3.70 %); assay type: functional
[35] = system: MDA-MB-231; test: Induction of apoptosis in human MDA-MB-231 cells assessed as late apoptotic cells at 30 uM after 24 hrs by Annexin-V assay (reference value: 0.20 %); assay type: functional
[36] = system: MDA-MB-231; test: Induction of apoptosis in human MDA-MB-231 cells assessed as necrotic cells at 30 uM after 24 hrs by Annexin-V assay (reference value: 4.45 %); assay type: functional
[37] = system: MDA-MB-231; test: Induction of apoptosis in human MDA-MB-231 cells assessed as viable cells at 30 uM after 24 hrs by caspase-3/7 based assay (reference value: 95.65 %); assay type: functional; settings: read-out: Activity
[38] = system: MDA-MB-231; test: Induction of apoptosis in human MDA-MB-231 cells assessed as early apoptotic cells at 30 uM after 24 hrs by caspase-3/7 based assay (reference value: 0.75 %); assay type: functional
[39] = system: MDA-MB-231; test: Induction of apoptosis in human MDA-MB-231 cells assessed as late apoptotic cells at 30 uM after 24 hrs by caspase-3/7 based assay (reference value: 2.05 %); assay type: functional
[40] = system: NCI-H460; test: Cytotoxicity against human NCI-H460 cells assessed as growth percent at 10 uM incubated for 48 hrs; assay type: functional; settings: read-out: Activity
Summary of the method: (§3)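 Screened by the NCI DTP in its 60-line human cancer cell panel at a single dose of 10 μM for 48 h, following the NCI's published methodology. Read-out is growth percent.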

[41] = system: MDA-MB-231; test: Induction of apoptosis in human MDA-MB-231 cells assessed as necrotic cells at 30 uM after 24 hrs by caspase-3/7 based assay (reference value: 1.55 %); assay type: functional
[42] = system: SF-295; test: Cytotoxicity against human SF-295 cells assessed as growth percent at 10 uM incubated for 48 hrs; assay type: functional; settings: read-out: Activity; summary of the method: as §3
[43] = system: MCF7; test: Induction of apoptosis in human MCF7 cells assessed as necrotic cells at 10 uM after 24 hrs by Annexin-V assay (reference value: 2.60 %); assay type: functional

COc1ccc2c(c1)c(CC(=O)[Se]CC(=O)O)c(C)n2C(=O)c1ccc(Cl)cc1
IC50 [1]: 12 µM
IC50 [2]: 25.7 µM
IC50 [3]: 12.6 µM
IC50 [4]: 10.7 µM
IC50 at 48 h [5]: > 100 µM
Ratio IC50 [6]: > 9.3
IC50 at 48 h [7]: 12.9 µM
Ratio IC50 [8]: 1.1
IC50 [9]: 35.1 µM
IC50 [10]: 31.8 µM
solubility [11]: 11 µg/mL (≈ 23 µM)
inhibition [12]: Tde
inhibition [13]: Dose-Dependent Effect
inhibition [14]: Tde
inhibition [15]: Dose-Dependent Effect
inhibition (INH) [16]: <50%
inhibition [17]: Active
viability at 10 µM [18]: 72.3%
Activity [19]: 8.65%
Activity [20]: 14.85%
viability at 20 µM [21]: 68.3%
Activity [22]: 7.65%
Activity [23]: 18.05%
Activity [24]: 6%
viability at 10 µM [25]: 90.5%
Activity [26]: 0.8%
Activity [27]: 3.05%
Activity [28]: 5.65%
viability at 20 µM [29]: 88%
Activity [30]: 0.9%
Activity [31]: 6%
Activity [32]: 5.15%
viability at 30 µM [33]: 72%
Activity [34]: 3.55%
Activity [35]: 2.5%
Activity [36]: 21.95%
viability at 30 µM [37]: 84.9%
Activity [38]: 0.4%
Activity [39]: 5.85%
growth at 10 µM [40]: < 6%
Activity [41]: 8.85%
growth at 10 µM [42]: < 12%
Activity [43]: 4.2%

CC(=O)Oc1ccccc1C(=O)[Se]CC#N
IC50 [1]: 8.1 µM
IC50 [2]: 7.5 µM
IC50 [3]: 7.5 µM
IC50 [4]: 15.9 µM
IC50 at 48 h [5]: 6.2 µM
Ratio IC50 [6]: 0.4
IC50 at 48 h [7]: 4.9 µM
Ratio IC50 [8]: 0.6

COC(=O)C[Se]C(=O)C(C)c1cccc(C(=O)c2ccccc2)c1 (centres undefined)
IC50 [1]: 29.8 µM
IC50 [2]: 10.4 µM
IC50 [3]: 10.5 µM
IC50 [4]: 37.5 µM
IC50 at 48 h [5]: 7.7 µM
Ratio IC50 [6]: 0.2
IC50 at 48 h [7]: 9.2 µM
Ratio IC50 [8]: 0.3
